Laboratory results reported in ChEMBL document CHEMBL1275561, “In vitro activities of doripenem, a new broad-spectrum carbapenem, against recently collected clinical anaerobic isolates, with emphasis on the Bacteroides fragilis group” (2008).
Values after ≈ are worked out from the molar mass of the structure shown.

Key:
Assay type in all cases: functional
[1] = test system: Finegoldia magna; assay: Antimicrobial activity against Finegoldia magna by agar dilution method
Procedure, shortened: (§1)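 Gram-positive anaerobes were tested by CLSI agar dilution on brucella agar enriched with 5% lysed defibrinated sheep blood and 1 μg/ml vitamin K1. Inoculum was log-phase growth at 0.5 McFarland, about 10^5 CFU/spot by replicator. Incubation was anaerobic, 37°C, 48 h. MIC was the lowest concentration with a marked growth change versus the drug-free plate. Eubacterium lentum ATCC 43055 was the control, and tests were repeated if it fell outside the CLSI range.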

[2] = test system: Clostridium subterminale; assay: Antimicrobial activity against Clostridium subterminale by agar dilution method
[3] = test system: Peptoniphilus asaccharolyticus; assay: Antimicrobial activity against Peptoniphilus asaccharolyticus by agar dilution method; procedure, shortened: as §1
[4] = test system: [Clostridium] innocuum; assay: Antimicrobial activity against Clostridium innocuum by agar dilution method
[5] = test system: Anaerococcus prevotii; assay: Antimicrobial activity against Anaerococcus prevotii by agar dilution method; procedure, shortened: as §1
[6] = test system: [Clostridium] innocuum; assay: Antimicrobial activity against Clostridium innocuum assessed as resistant isolates by agar dilution method; conditions: pooled result: one value given for 4 cell lines, strains, targets or settings
[7] = test system: Clostridium paraputrificum; assay: Antimicrobial activity against Clostridium paraputrificum by agar dilution method
[8] = test system: Finegoldia magna; assay: Antimicrobial activity against Finegoldia magna assessed as resistant isolates by agar dilution method
Procedure, shortened: (§2)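 Agar dilution following CLSI on brucella agar with 5% lysed defibrinated sheep blood and 1 μg/ml vitamin K1, plates made on test day. Log-phase cells at 0.5 McFarland, about 10^5 CFU/spot by Steers replicator, 48 h anaerobic at 37°C. MIC read as the lowest concentration causing a marked growth change versus control. Resistance counted by CLSI anaerobe breakpoints. Eubacterium lentum ATCC 43055 served as control.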

[9] = test system: Propionibacterium; assay: Antimicrobial activity against Propionibacterium sp. assessed as resistant isolates by agar dilution method; procedure, shortened: as §2
[10] = test system: Clostridioides difficile; assay: Antimicrobial activity against Clostridium difficile by agar dilution method
[11] = test system: Cutibacterium acnes; assay: Antimicrobial activity against Propionibacterium acnes by agar dilution method
Procedure, shortened: (§3)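 Log-phase isolates were adjusted to 0.5 McFarland, and about 10^5 CFU/spot was delivered by Steers replicator. Plates were incubated anaerobically at 37°C for 48 h. MIC was the lowest concentration giving a marked growth change versus the control plate. Eubacterium lentum ATCC 43055 was the QC strain, with repeats when out of range.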

[12] = test system: Cutibacterium acnes; assay: Antimicrobial activity against Propionibacterium acnes assessed as resistant isolates by agar dilution method; procedure, shortened: as §2
[13] = test system: Clostridium perfringens; assay: Antimicrobial activity against Clostridium perfringens by agar dilution method
[14] = test system: Peptostreptococcus sp.; assay: Antimicrobial activity against Peptostreptococcus sp. by agar dilution method; procedure, shortened: as §3
[15] = test system: Clostridium tertium; assay: Antimicrobial activity against Clostridium tertium by agar dilution method
[16] = test system: Peptoniphilus asaccharolyticus; assay: Antimicrobial activity against Peptoniphilus asaccharolyticus assessed as resistant isolates by agar dilution method; conditions: pooled result: one value given for 4 cell lines, strains, targets or settings; procedure, shortened: as §2
[17] = test system: Parvimonas micra; assay: Antimicrobial activity against Micromonas micros by agar dilution method; procedure, shortened: as §1
[18] = test system: Propionibacterium; assay: Antimicrobial activity against Propionibacterium sp. by agar dilution method; procedure, shortened: as §3

`CC(=O)NC[C@H]1CN(c2ccc(N3CCOCC3)c(F)c2)C(=O)O1` [LINEZOLID] was tested, and the MIC [1] was 2 µg/mL (≈ 5.93 µM), the MIC50 [1] was 2 µg/mL (≈ 5.93 µM) and the MIC90 [1] was 2 µg/mL (≈ 5.93 µM). For the same molecule, the MIC50 [2] was 4 µg/mL (≈ 11.9 µM), the MIC90 [2] was 8 µg/mL (≈ 23.7 µM) and the MIC50 [3] was 1 µg/mL (≈ 2.96 µM). It also gave an MIC90 [3] of 2 µg/mL (≈ 5.93 µM), an MIC50 [4] of 4 µg/mL (≈ 11.9 µM) and an MIC90 [4] of 8 µg/mL (≈ 23.7 µM). It also gave an MIC50 [5] of 1 µg/mL (≈ 2.96 µM), an MIC90 [5] of 2 µg/mL (≈ 5.93 µM) and an Activity [6] of 11%. The MIC50 [7] was 4 µg/mL (≈ 11.9 µM), the MIC90 [7] was 8 µg/mL (≈ 23.7 µM) and the Activity [8] was 0%. It also gave an Activity [9] of 0%, an MIC [10] of 1 µg/mL (≈ 2.96 µM) and an MIC [11] of 0.5 µg/mL (≈ 1.48 µM). The MIC50 [11] was 0.5 µg/mL (≈ 1.48 µM), the MIC90 [11] was 1 µg/mL (≈ 2.96 µM) and the Activity [12] was 0%. It also gave an MIC [13] of 2 µg/mL (≈ 5.93 µM), an MIC50 [13] of 2 µg/mL (≈ 5.93 µM) and an MIC90 [13] of 4 µg/mL (≈ 11.9 µM). For the same molecule, the MIC50 [14] was 1 µg/mL (≈ 2.96 µM), the MIC90 [14] was 2 µg/mL (≈ 5.93 µM) and the MIC50 [15] was 4 µg/mL (≈ 11.9 µM). The MIC90 [15] was 8 µg/mL (≈ 23.7 µM), the Activity [16] was 0% and the MIC50 [17] was 1 µg/mL (≈ 2.96 µM). For the same molecule, the MIC90 [17] was 2 µg/mL (≈ 5.93 µM), the MIC [18] was 0.5 µg/mL (≈ 1.48 µM) and the MIC50 [18] was 0.5 µg/mL (≈ 1.48 µM). It also gave an MIC90 [18] of 0.5 µg/mL (≈ 1.48 µM).
